Activity calls are given as the source filed them. The rule behind the calls is not given here.
Assays:
HeLa = test: Antiproliferative activity against human HeLa cells assessed as reduction in cell viability after 24 hrs by MTT assay; assay type: functional, cell-based
Procedure, shortened: (§1)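 MTT colorimetric assay. Cells in log phase in medium with 10% FBS were seeded at 10⁴ cells/well and left overnight at 37 °C, 5% CO₂ to reattach. Compounds were added at 0.1, 1, 10 and 100 μM in 10% FBS for 24 h. IC50 reported as mean ± SD of three independent experiments.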

NCI-H460 = test: Antiproliferative activity against human H460 cells assessed as reduction in cell viability after 24 hrs by MTT assay; assay type: functional, cell-based; settings: NCI-H460, 24 h; procedure, shortened: as §1
A549 [1] = test: Induction of apoptosis in human A549 cells assessed as early apoptotic cells at 4 uM after 24 hrs by Annexin-V/PI staining based flow cytometry analysis (reference value: 1.15%); assay type: functional
A549 [2] = test: Induction of apoptosis in human A549 cells assessed as necrotic cells after at 4 uM 24 hrs by Annexin-V/PI staining based flow cytometry analysis (reference value: 1.81%); assay type: functional
Procedure, shortened: (§2)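 A549 cells seeded overnight at 37 °C, 5% CO2, then exposed to 0, 2, 4, 8 or 12 µM for 24 h (dose series) or 8 µM for 0, 12, 24, 36 h (time series). Harvested, PBS-washed, stained with Annexin V-FITC and PI in binding buffer 15 min at room temperature in the dark, analysed by flow cytometry; three independent experiments.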

A549 [3] = test: Induction of apoptosis in human A549 cells assessed as necrotic cells after at 8 uM 24 hrs by Annexin-V/PI staining based flow cytometry analysis (reference value: 1.81%); assay type: functional; procedure, shortened: as §2
A549 [4] = test: Induction of apoptosis in human A549 cells assessed as viable cells at 12 uM after 24 hrs by Annexin-V/PI staining based flow cytometry analysis (reference value: 91.4%); assay type: functional; settings: A549, 24 h, read-out: Activity; procedure, shortened: as §2
A549 [5] = test: Induction of apoptosis in human A549 cells assessed as necrotic cells after at 12 uM 24 hrs by Annexin-V/PI staining based flow cytometry analysis (reference value: 1.81%); assay type: functional; procedure, shortened: as §2
A549 [6] = test: Induction of apoptosis in human A549 cells assessed as viable cells at 8 uM after 24 hrs by Annexin-V/PI staining based flow cytometry analysis (reference value: 88.4%); assay type: functional; settings: A549, 24 h, read-out: Activity; procedure, shortened: as §2
A549 [7] = test: Induction of apoptosis in human A549 cells assessed as late apoptotic cells at 8 uM after 24 hrs by Annexin-V/PI staining based flow cytometry analysis (reference value: 6.55%); assay type: functional; procedure, shortened: as §2
A549 [8] = test: Induction of apoptosis in human A549 cells incubated for 24 hrs by Annexin-V/PI staining based flow cytometry analysis; assay type: functional, cell-based; procedure, shortened: as §2
A549 [9] = test: Induction of apoptosis in human A549 cells assessed as reduction in Bcl-2 expression at 2 to 8 uM after 24 hrs by Western blot analysis; assay type: functional, cell-based
Procedure, shortened: (§3)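 A549 cells in 6-well plates were lysed in RIPA buffer with protease inhibitors on ice for 30 min and cleared at 4 °C. Protein was quantified by BCA, run on SDS-PAGE and transferred to PVDF. Membranes were blocked with milk, probed with primary antibody (1:1000) overnight at 4 °C, then secondary antibody (1:3000-1:5000) 1 h at RT. Detection by ECL; band densitometry normalised to GAPDH (β-actin also used). Three independent experiments.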

A549 [10] = test: Induction of apoptosis in human A549 cells assessed as caspase-3 cleavage expression at 2 to 8 uM after 24 hrs by Western blot analysis; assay type: functional, cell-based
Procedure, shortened: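 Western blot of A549 cells treated for 24 h. Lysates in RIPA buffer were run on SDS-PAGE and transferred to PVDF. Primary antibody at 1:1000 overnight at 4 °C, secondary antibody at 1:3000-1:5000 for 1 h, ECL detection. Densitometry was normalised to GAPDH; mean ± S.E.M. from three independent experiments.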

A549 [11] = test: Induction of apoptosis in human A549 cells assessed as high mitochondrial membrane potential at 8 uM after 12 hrs by JC-1 staining-based flow cytometric analysis (reference value: 90.6%); assay type: functional
Procedure, shortened: (§4)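 JC-1 staining of A549 cells treated for 12 h. CCCP-treated wells, 20 min at 37 °C, served as positive control. Collected cells were incubated with JC-1 solution at 37 °C for 30 min, washed, and analysed by flow cytometry for the fraction with high ΔΨm and for PI-positive cells. Results are mean ± S.E.M. of three replicates.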

A549 [12] = test: Induction of apoptosis in human A549 cells assessed as high mitochondrial membrane potential at 12 uM after 12 hrs by JC-1 staining-based flow cytometric analysis (reference value: 90.6%); assay type: functional; procedure, shortened: as §4
A549 [13] = test: Induction of apoptosis in human A549 cells at 8 uM by Annexin-V/PI staining based flow cytometry analysis; assay type: functional, cell-based; settings: TDE = time-dependent effect; procedure, shortened: as §2
A549 [14] = test: Cell cycle arrest in human A549 cells assessed as accumulation at G1 phase at 2 uM after 24 hrs by RNAse A/ PI staining based flow cytometric analysis (reference value: 73.30%); assay type: functional
Procedure, shortened: (§5)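 A549 cells at 5.0×10^4 per well were grown 12 h at 37 °C. Treatment was 0, 2, 4 or 8 µM for 24 h, or 8 µM for 0, 12, 24 or 36 h. Cells were fixed in 70% ethanol at −20 °C for at least 12 h, then stained in PBS with 0.1 mg/mL RNase A and 5 µg/mL PI. At least 10,000 events per sample were collected by flow cytometry to give G0/G1, S and G2/M percentages.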

A549 [15] = test: Cell cycle arrest in human A549 cells assessed as accumulation at G2/M phase at 2 uM after 24 hrs by RNAse A/ PI staining based flow cytometric analysis (reference value: 9.47%); assay type: functional; procedure, shortened: as §5
A549 [16] = test: Induction of G2/M cell cycle arrest in human A549 cells assessed as increase in CDK1 expression at 2 to 8 uM by immunoblot analysis; assay type: functional, cell-based
Procedure, shortened: (§6)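 A549 lysates in RIPA buffer with protease inhibitors were run on SDS-PAGE and blotted to PVDF. Membranes were probed overnight at 4 °C with primary antibody at 1:1000, then secondary antibody at 1:3000-1:5000 for 1 h, and detected by ECL. Band intensity was normalised to GAPDH. Results are mean ± S.E.M. from three independent experiments.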

A549 [17] = test: Cell cycle arrest in human A549 cells assessed as downregulation of CDK2 expression at 2 to 8 uM by immunoblot analysis; assay type: functional, cell-based; procedure, shortened: as §6
Tubulin (Homo sapiens) = Tubulin (Homo sapiens) (UniProt P68371+Q9H4B7+P0DPH7+P68366+Q13509+Q71U36+P04350+Q3ZCM7+P07437+P68363+Q9BQE3+Q6PEY2+Q13885+Q9BVA1+Q9BUF5); test: Induction of tubulin depolymerization in human A549 cells at 4 to 8 uM after 24 hrs by DAPI staining based fluorescence microscopic analysis; assay type: cell-based
Procedure, shortened: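 Cells were fixed in 4% paraformaldehyde, permeabilised with 1% Triton, and blocked with 5% BSA. Staining used anti-tubulin (1:200) overnight, then Cy3 anti-mouse IgG (1:1500) 1 h, then DAPI 1 µg/mL. Imaging by confocal microscopy.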

A549 [18] = test: Inhibition of Wnt/beta-catenin signaling pathway in human A549 cells assessed as reduction in beta-catenin expression in cytoplasm by Western blot analysis; assay type: cell-based; procedure, shortened: as §3
A549 [19] = test: Cell cycle arrest in human A549 cells assessed as accumulation at G2/M phase at 8 uM after 36 hrs by RNAse A/ PI staining based flow cytometric analysis (reference value: 12.65%); assay type: functional; procedure, shortened: as §5

Work on `CC(C)=CC[C@@H](OC(=O)/C=C\C(=O)c1ccc(F)cc1)C1=CC(=O)c2c(O)ccc(O)c2C1=O` yielded an IC50 (HeLa) of 7.93 µM, an IC50 (NCI-H460) of 5.61 µM and an Activity (A549 [1]) of 17.6%. For the same compound, the Activity (A549 [2]) was 0.175%, the Activity (A549 [3]) was 3.29% and the viability at 12 µM (A549 [4]) was 15.1%. For the same compound, the Activity (A549 [5]) was 4.16%, the viability at 8 µM (A549 [6]) was 37.1% and the Activity (A549 [7]) was 27.5%. For the same compound, the Activity (A549 [8]) was “Dose-dependent effect”, the Activity (A549 [9]) was “Active” and the Activity (A549 [10]) was “Active”. For the same compound, the Activity (A549 [11]) was 55.8%, the Activity (A549 [12]) was 38.6% and the Activity (A549 [13]) was “Tde”. The Activity (A549 [14]) was 61.67%, the Activity (A549 [15]) was 15.4% and the Activity (A549 [16]) was “Active”. For the same compound, the Activity (A549 [17]) was “Active”, the Activity (Tubulin (Homo sapiens)) was “Active” and the inhibition (A549 [18]) was “Dose-dependent effect”. For the same compound, the Activity (A549 [19]) was 46.55%.
